Data published in ChEMBL document CHEMBL6078712, “Triterpenoid phthalimides as selective anti-cancer agents targeting mitochondrial apoptosis” (Eur J Med Chem, 2025).
Activity calls are given as the source filed them. The rule behind the calls is not given here.

Columns and labels:
HCT 116 TP53(-/-) = assay: Cytotoxicity against human HCT116-p53-null cells assessed as inhibition of cell growth incubated for 72 hrs by MTS assay; format: functional, cell-based
In short: (§1)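 MTS assay on eight human cancer lines and two non-tumour fibroblast lines. IC50 is the concentration that inhibits cell growth by 50 %. SD typically up to 15 % of the mean.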

CCRF-CEM [1] = assay: Induction of apoptosis in human CCRF-CEM cells assessed as downregulation of BCL-XL expression at 5 times IC50 incubated for 24 hrs by Western blotting analysis; format: functional, cell-based
In short: (§2)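 30 µg protein per lane on SDS-PAGE, transferred to nitrocellulose, blocked in 5 % BSA/TBS-Tween. Primary antibodies overnight at 4 °C (Akt, P-Akt Ser473, STAT-3, caspase-3, PARP, cyclin D, cyclin A, Bcl-xL, Bak, Bid, Bim), then HRP secondary and ECL detection. GAPDH as loading control.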

Mitochondrial membrane = assay: Induction of mitochondrial membrane potential depolarization in human CCRF-CEM cells assessed as fold increase in fluorescence intensity incubated for 24 hrs by JC-1 staining based flow cytometry; format: cell membranes
CCRF-CEM [2] = assay: Induction of apoptosis in human CCRF-CEM cells assessed as early apoptotic cells at 1 times IC50 incubated for 24 hrs by Annexin V-FITC and PI staining based flow cytometric analysis (reference value: 2.1 %); format: functional
In short: (§3)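 Washed in Ca2+-containing binding buffer, then stained 15 min at room temperature in the dark with Annexin V-FITC and propidium iodide (PI at half the kit-recommended level). Read at once by flow cytometry with a 488 nm laser, ≥10,000 cells. Debris excluded; quadrants viable, early apoptotic, late apoptotic/necrotic, necrotic. Three independent experiments.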

[3] = Cytotoxicity against human MRC5 cells assessed as inhibition of cell growth incubated for 72 hrs by MTS assay; format: toxicity, cell-based; in short: as §1
HCT-116 = assay: Cytotoxicity against human HCT-116 cells assessed as inhibition of cell growth incubated for 72 hrs by MTS assay; format: functional, cell-based; conditions: HCT-116, 72 h; in short: as §1
CCRF-CEM [4] = assay: Cytotoxicity against human CCRF-CEM cells assessed as inhibition of cell growth incubated for 72 hrs by MTS assay; format: functional, cell-based; in short: as §1
[5] = Metabolic stability in human liver microsomes assessed as parent compound remaining at 2 uM incubated for 30 mins in presence of NADPH by RF-MS analysis; format: ADME, Microsome; conditions: read-out: Stability
In short: (§4)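 Human plasma stability, plasma protein binding and liver microsome stability, each run in triplicate. Error deviations below 10 %.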

CCRF-CEM [6] = assay: Inhibition of RNA synthesis in human CCRF-CEM cells at 5 times IC50 incubated for 24 hrs by BrU incorporation based flow cytometry; format: functional
In short: (§5)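 Fixed in 1 % paraformaldehyde/0.05 % NP-40 (15 min at room temperature, then 4 °C overnight). Stained with cross-reacting anti-BrdU plus FITC secondary (45 min each), then PI/RNase A. Flow cytometry; % BrU-positive cells.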

[7] = Cytotoxicity against human K562-Tax cells assessed as inhibition of cell growth incubated for 72 hrs by MTS assay; format: functional, cell-based; in short: as §1
[8] = Metabolic stability in human liver microsomes assessed as parent compound remaining at 2 uM incubated for 60 mins in presence of NADPH by RF-MS analysis; format: ADME, Microsome; conditions: read-out: Stability; in short: as §4
[9] = Stability in human plasma assessed as compound remaining at 2 uM incubated for 15 mins by RF-MS analysis; format: ADME, cell-free; conditions: read-out: Stability; in short: as §4
[10] = Cytotoxicity against human BJ cells assessed as inhibition of cell growth incubated for 72 hrs by MTS assay; format: toxicity, cell-based; in short: as §1
CCRF-CEM [11] = assay: Induction of apoptosis in human CCRF-CEM cells assessed as late apoptotic cells at 5 times IC50 incubated for 24 hrs by Annexin V-FITC and PI staining based flow cytometric analysis (reference value: 0.4 %); format: functional; in short: as §3
[12] = Stability in human plasma assessed as compound remaining at 2 uM incubated for 30 mins by RF-MS analysis; format: ADME, cell-free; conditions: read-out: Stability; in short: as §4
K562 = assay: Cytotoxicity against human K562 cells assessed as inhibition of cell growth incubated for 72 hrs by MTS assay; format: functional, cell-based; conditions: K562, 72 h; in short: as §1
[13] = Plasma protein binding in human assessed as fraction bound at 10 uM incubated for 4 hrs by rapid equilibrium dialysis based RF-MS analysis; format: ADME, cell-free; conditions: read-out: PPB (converted); in short: as §4
CCRF-CEM [14] = assay: Inhibition of DNA synthesis in human CCRF-CEM cells at 5 times IC50 incubated for 24 hrs by BrdU incorporation based flow cytometry; format: functional
In short: (§6)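 Fixed in ice-cold 70 % ethanol, DNA denatured in 2 M HCl for 30 min, neutralised with borax. Stained with anti-BrdU plus FITC secondary, then PI/RNase A for 1 h. Flow cytometry; % BrdU-positive cells.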

CEM-DNR = assay: Cytotoxicity against human CEM-DNR cells assessed as inhibition of cell growth incubated for 72 hrs by MTS assay; format: functional, cell-based; in short: as §1
CCRF-CEM [15] = assay: Inhibition of DNA synthesis in human CCRF-CEM cells at 1 times IC50 incubated for 24 hrs by BrdU incorporation based flow cytometry; format: functional; in short: as §6
CCRF-CEM [16] = assay: Induction of apoptosis in human CCRF-CEM cells assessed as late apoptotic cells at 1 times IC50 incubated for 24 hrs by Annexin V-FITC and PI staining based flow cytometric analysis (reference value: 0.4 %); format: functional; in short: as §3
U2OS = assay: Cytotoxicity against human U2OS cells assessed as inhibition of cell growth incubated for 72 hrs by MTS assay; format: functional, cell-based; in short: as §1
[17] = Stability in human plasma assessed as compound remaining at 2 uM incubated for 120 mins by RF-MS analysis; format: ADME, cell-free; conditions: read-out: Stability; in short: as §4
CCRF-CEM [18] = assay: Induction of apoptosis in human CCRF-CEM cells assessed as viable cells at 1 times IC50 incubated for 24 hrs by Annexin V-FITC and PI staining based flow cytometric analysis (reference value: 97.4 %); format: functional; in short: as §3
CCRF-CEM [19] = assay: Induction of cell cycle arrest in human CCRF-CEM cells assessed as downregulation of Cyclin A expression at 5 times IC50 incubated for 24 hrs by Western blotting analysis; format: functional, cell-based; in short: as §2
CCRF-CEM [20] = assay: Induction of apoptosis in human CCRF-CEM cells assessed as upregulation of BID expression at 1 to 5 times IC50 incubated for 24 hrs by Western blotting analysis; format: functional, cell-based; in short: as §2
[21] = Stability in human plasma assessed as compound remaining at 2 uM incubated for 60 mins by RF-MS analysis; format: ADME, cell-free; conditions: read-out: Stability; in short: as §4
CCRF-CEM [22] = assay: Induction of apoptosis in human CCRF-CEM cells assessed as necrotic cells at 5 times IC50 incubated for 24 hrs by Annexin V-FITC and PI staining based flow cytometric analysis (reference value: 0.4 %); format: functional; in short: as §3
CCRF-CEM [23] = assay: Induction of apoptosis in human CCRF-CEM cells assessed as viable cells at 5 times IC50 incubated for 24 hrs by Annexin V-FITC and PI staining based flow cytometric analysis (reference value: 97.4 %); format: functional; in short: as §3
CCRF-CEM [24] = assay: Inhibition of RNA synthesis in human CCRF-CEM cells at 1 times IC50 incubated for 24 hrs by BrU incorporation based flow cytometry; format: functional; in short: as §5
[25] = Metabolic stability in human liver microsomes assessed as parent compound remaining at 2 uM incubated for 15 mins in presence of NADPH by RF-MS analysis; format: ADME, Microsome; conditions: read-out: Stability; in short: as §4
A549 = assay: Cytotoxicity against human A549 cells assessed as inhibition of cell growth incubated for 72 hrs by MTS assay; format: functional, cell-based; conditions: A549, 72 h; in short: as §1
CCRF-CEM [26] = assay: Induction of apoptosis in human CCRF-CEM cells assessed as necrotic cells at 1 times IC50 incubated for 24 hrs by Annexin V-FITC and PI staining based flow cytometric analysis (reference value: 0.4 %); format: functional; in short: as §3
CCRF-CEM [27] = assay: Induction of apoptosis in human CCRF-CEM cells assessed as early apoptotic cells at 5 times IC50 incubated for 24 hrs by Annexin V-FITC and PI staining based flow cytometric analysis (reference value: 2.1 %); format: functional; in short: as §3
CCRF-CEM [28] = assay: Induction of apoptosis in human CCRF-CEM cells assessed as upregulation of BIM expression at 1 to 5 times IC50 incubated for 24 hrs by Western blotting analysis; format: functional, cell-based; in short: as §2

CC1(C)[C@@H](O)CC[C@]2(C)[C@H]3CC[C@@H]4[C@H]5[C@H](c6cc7c(c(-c8ccccc8)c6)C(=O)N(c6ccccc6)C7=O)CC[C@]5(C(=O)O)CC[C@@]4(C)[C@]3(C)CC[C@@H]12
IC50 (HCT 116 TP53(-/-)): > 50 µM | Activity (CCRF-CEM [1]): Active | Activity (Mitochondrial membrane): Dose-dependent-effect | Activity (CCRF-CEM [2]): 5.4% | IC50 at 72 h [3]: > 50 µM | IC50 (HCT-116): 29.4 µM | IC50 (CCRF-CEM [4]): 5.18 µM | remaining at 0.5 h, 2 µM [5]: 87% | inhibition (INH) (CCRF-CEM [6]): 16.1% | IC50 [7]: 23.1 µM | remaining at 1 h, 2 µM [8]: 79% | remaining at 0.25 h, 2 µM [9]: 96% | IC50 at 72 h [10]: > 50 µM | Activity (CCRF-CEM [11]): 4.5% | remaining at 0.5 h, 2 µM [12]: 95% | IC50 (K562): > 50 µM | fraction unbound at 4 h, 10 µM [13]: 0.231 | inhibition (INH) (CCRF-CEM [14]): 37.8% | IC50 (CEM-DNR): 20 µM | inhibition (INH) (CCRF-CEM [15]): 35.2% | Activity (CCRF-CEM [16]): 3.9% | IC50 (U2OS): 25.9 µM | remaining at 2 h, 2 µM [17]: 89% | Activity (CCRF-CEM [18]): 90.7% | Activity (CCRF-CEM [19]): Active | Activity (CCRF-CEM [20]): Active | remaining at 1 h, 2 µM [21]: 100% | Activity (CCRF-CEM [22]): 0% | Activity (CCRF-CEM [23]): 90.4% | inhibition (INH) (CCRF-CEM [24]): 28.4% | remaining at 0.25 h, 2 µM [25]: 92% | IC50 (A549): > 50 µM | Activity (CCRF-CEM [26]): 0% | Activity (CCRF-CEM [27]): 5.1% | Activity (CCRF-CEM [28]): Active

COc1ccc(N2C(=O)c3ccc([C@@H]4CC[C@]5(C(=O)O)CC[C@]6(C)[C@H](CC[C@@H]7[C@@]8(C)CC[C@H](O)C(C)(C)[C@@H]8CC[C@]76C)[C@@H]45)cc3C2=O)cc1
IC50 (HCT 116 TP53(-/-)): > 50 µM | IC50 at 72 h [3]: > 50 µM | IC50 (HCT-116): > 50 µM | IC50 (CCRF-CEM [4]): 11.1 µM | IC50 [7]: 5.35 µM | IC50 at 72 h [10]: > 50 µM | IC50 (K562): > 50 µM | IC50 (CEM-DNR): 9.85 µM | IC50 (U2OS): 27.5 µM | IC50 (A549): 28.1 µM

CC(=O)OC[C@]12CC[C@@H](c3ccc4c(c3)C(=O)NC4=O)[C@@H]1[C@H]1CC[C@@H]3[C@@]4(C)CC[C@H](OC(C)=O)C(C)(C)[C@@H]4CC[C@@]3(C)[C@]1(C)CC2
IC50 (HCT 116 TP53(-/-)): > 50 µM | IC50 at 72 h [3]: > 50 µM | IC50 (HCT-116): > 50 µM | IC50 (CCRF-CEM [4]): > 50 µM | IC50 [7]: > 50 µM | IC50 at 72 h [10]: > 50 µM | IC50 (K562): > 50 µM | IC50 (CEM-DNR): > 50 µM | IC50 (U2OS): > 50 µM | IC50 (A549): > 50 µM

CC1(C)[C@@H](O)CC[C@]2(C)[C@H]3CC[C@@H]4[C@H]5[C@H](c6cc7c(c(-c8ccccc8)c6)C(=O)N(c6ccc(C#N)cc6)C7=O)CC[C@]5(C(=O)O)CC[C@@]4(C)[C@]3(C)CC[C@@H]12
IC50 (HCT 116 TP53(-/-)): > 50 µM | IC50 at 72 h [3]: > 50 µM | IC50 (HCT-116): > 50 µM | IC50 (CCRF-CEM [4]): 14.2 µM | IC50 [7]: > 50 µM | IC50 at 72 h [10]: > 50 µM | IC50 (K562): > 50 µM | IC50 (CEM-DNR): > 50 µM | IC50 (U2OS): > 50 µM | IC50 (A549): > 50 µM

COc1ccc(N2C(=O)c3ccc([C@@H]4CC[C@]5(COC(C)=O)CC[C@]6(C)[C@H](CC[C@@H]7[C@@]8(C)CC[C@H](OC(C)=O)C(C)(C)[C@@H]8CC[C@]76C)[C@@H]45)cc3C2=O)cc1
IC50 (HCT 116 TP53(-/-)): > 50 µM | IC50 at 72 h [3]: > 50 µM | IC50 (HCT-116): > 50 µM | IC50 (CCRF-CEM [4]): > 50 µM | IC50 [7]: > 50 µM | IC50 at 72 h [10]: > 50 µM | IC50 (K562): > 50 µM | IC50 (CEM-DNR): > 50 µM | IC50 (U2OS): > 50 µM | IC50 (A549): > 50 µM
